From ChEMBL document CHEMBL1141125, “Heteroaryl-substituted naphthalenes and structurally modified derivatives: selective inhibitors of CYP11B2 for the treatment of congestive heart failure and myocardial fibrosis” (J Med Chem, 2005)
Values after ≈ are worked out from the molar mass of the structure shown.

Columns and labels:
[1] = target: T1, Cytochrome P450 11B2, mitochondrial (Homo sapiens, UniProt P19099); assay: Percent inhibition against human cytochrome P450 11B2 expressed in fission yeast, incubated with [14C]deoxycorticosterone; design: concentration or dose not given beside the values
T1 sequence (P19099 whole entry): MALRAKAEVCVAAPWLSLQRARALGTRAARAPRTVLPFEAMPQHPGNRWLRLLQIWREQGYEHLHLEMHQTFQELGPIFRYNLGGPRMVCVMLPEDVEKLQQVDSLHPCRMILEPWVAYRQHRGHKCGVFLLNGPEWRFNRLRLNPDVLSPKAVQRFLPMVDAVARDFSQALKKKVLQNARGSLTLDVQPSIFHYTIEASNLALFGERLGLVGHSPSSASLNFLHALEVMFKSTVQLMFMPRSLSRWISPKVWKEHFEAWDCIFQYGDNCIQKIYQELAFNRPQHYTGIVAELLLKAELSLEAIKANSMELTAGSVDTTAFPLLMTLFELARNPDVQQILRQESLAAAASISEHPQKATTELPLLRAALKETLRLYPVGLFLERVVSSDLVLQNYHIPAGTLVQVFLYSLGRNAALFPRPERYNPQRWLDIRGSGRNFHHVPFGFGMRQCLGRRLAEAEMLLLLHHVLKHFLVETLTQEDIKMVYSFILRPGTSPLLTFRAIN

[2] = target: T2, Steroid 17-alpha-hydroxylase/17,20 lyase (Homo sapiens, UniProt P05093); assay: Percent inhibition against recombinant human cytochrome P450 17A1 using progesterone; design: concentration or dose not given beside the values
T2 sequence (P05093 whole entry): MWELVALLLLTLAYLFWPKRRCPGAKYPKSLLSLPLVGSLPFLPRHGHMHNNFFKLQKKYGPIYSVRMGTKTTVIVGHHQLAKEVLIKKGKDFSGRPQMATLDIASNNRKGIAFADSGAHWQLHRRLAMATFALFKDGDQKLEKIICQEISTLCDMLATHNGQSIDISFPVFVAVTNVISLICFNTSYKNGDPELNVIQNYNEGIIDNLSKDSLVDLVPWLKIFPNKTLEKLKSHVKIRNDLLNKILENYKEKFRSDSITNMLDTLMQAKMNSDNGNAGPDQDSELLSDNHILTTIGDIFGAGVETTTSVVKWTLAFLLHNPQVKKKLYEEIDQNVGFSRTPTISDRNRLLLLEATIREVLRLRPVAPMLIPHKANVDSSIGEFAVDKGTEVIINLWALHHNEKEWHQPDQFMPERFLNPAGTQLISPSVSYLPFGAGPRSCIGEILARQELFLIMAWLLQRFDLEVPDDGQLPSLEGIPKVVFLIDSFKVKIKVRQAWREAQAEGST

[3] = target: T3, Cytochrome P450 11B1, mitochondrial (Homo sapiens, UniProt P15538); assay: Inhibitory concentration against human cytochrome P450 11B1 expressed in V79 MZh hamster lung fibroblasts, incubated with [14C]deoxycorticosterone
T3 sequence (P15538 whole entry): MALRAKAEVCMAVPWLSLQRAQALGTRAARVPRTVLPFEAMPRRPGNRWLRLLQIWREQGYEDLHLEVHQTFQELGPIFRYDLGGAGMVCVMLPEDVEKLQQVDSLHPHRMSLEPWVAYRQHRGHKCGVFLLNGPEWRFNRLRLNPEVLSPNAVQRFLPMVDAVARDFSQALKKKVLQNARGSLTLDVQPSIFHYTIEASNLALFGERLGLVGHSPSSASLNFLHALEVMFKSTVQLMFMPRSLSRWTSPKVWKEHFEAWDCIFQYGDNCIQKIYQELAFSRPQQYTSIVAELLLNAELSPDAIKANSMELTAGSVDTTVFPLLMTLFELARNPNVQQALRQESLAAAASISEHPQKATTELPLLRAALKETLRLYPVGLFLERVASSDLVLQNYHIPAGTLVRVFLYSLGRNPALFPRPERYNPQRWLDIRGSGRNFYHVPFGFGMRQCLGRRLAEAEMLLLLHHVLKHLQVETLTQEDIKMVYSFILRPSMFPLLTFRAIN

[4] = Solubility calculated with ACD/I-lab at pH 7.4; details: read-out: S
Homo sapiens = species on record: Homo sapiens; assay: Ratio between inhibitory concentration of cytochrome P450 11B1 to cytochrome P450 11B2
In short: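 Confluent V79 MZh hamster lung fibroblasts expressing human CYP11B1 or CYP11B2, in DMEM. Preincubated 60 min at 37 °C with inhibitor at three or more concentrations. [4-14C]11-deoxycorticosterone substrate, 100 nM. Incubation 120 min for CYP11B1 and 40 min for CYP11B2; controls without inhibitor. Ethyl acetate extraction, then HPTLC with phosphoimager quantification, giving IC50.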

Aromatase = target: T4, Aromatase (Homo sapiens, UniProt P11511)
T4 sequence (P11511 whole entry): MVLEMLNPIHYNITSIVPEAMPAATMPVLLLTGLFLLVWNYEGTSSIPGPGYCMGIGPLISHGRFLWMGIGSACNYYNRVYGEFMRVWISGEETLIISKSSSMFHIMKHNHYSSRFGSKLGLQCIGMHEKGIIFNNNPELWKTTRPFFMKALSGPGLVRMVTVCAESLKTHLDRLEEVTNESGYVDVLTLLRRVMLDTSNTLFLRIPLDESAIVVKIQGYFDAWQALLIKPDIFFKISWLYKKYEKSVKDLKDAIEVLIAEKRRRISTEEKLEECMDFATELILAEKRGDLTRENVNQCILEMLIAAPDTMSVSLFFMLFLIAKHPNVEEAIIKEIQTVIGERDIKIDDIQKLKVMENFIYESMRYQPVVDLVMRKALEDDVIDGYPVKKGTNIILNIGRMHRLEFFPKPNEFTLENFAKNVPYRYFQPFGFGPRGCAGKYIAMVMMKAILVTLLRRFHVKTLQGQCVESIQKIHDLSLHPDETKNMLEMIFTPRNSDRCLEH

[5] = target: T1, Cytochrome P450 11B2, mitochondrial; assay: Inhibitory concentration against human cytochrome P450 11B2 expressed in V79 MZh hamster lung fibroblasts, incubated with [14C]deoxycorticosterone
[6] = target: T1, Cytochrome P450 11B2, mitochondrial; assay: Inhibitory concentration against human cytochrome P450 11B2 expressing in V79 MZh cells using [14C]deoxycorticosterone as substrate measured by screening assay; assay type: cell-based
CYP11B1 = target: T5, CYP11B1 (Homo sapiens, UniProt P15538); assay: Inhibitory concentration against human cytochrome P450 11B1 expressed in V79 MZh hamster lung fibroblasts, incubated with [14C]deoxycorticosterone; details: human, V79 MZh hamster lung fibroblasts expressing human CYP11B1, probe [14C]deoxycorticosterone
T5 sequence (P15538 whole entry): T3 sequence (P15538 whole entry)

Cytochrome P450 2D6 = Cytochrome P450 2D6 (Homo sapiens, UniProt P10635); assay: Inhibition percent against human hepatic cytochrome P450 2D6 enzyme at 20 nM concentration; no inhibition
Cytochrome P450 3A4 = Cytochrome P450 3A4 (Homo sapiens, UniProt P08684); assay: Inhibition percent against human hepatic cytochrome P450 3A4 enzyme at 50 uM concentration; no inhibition; assay type: ADME
Cytochrome P450 3A4, sequence (P08684 whole entry): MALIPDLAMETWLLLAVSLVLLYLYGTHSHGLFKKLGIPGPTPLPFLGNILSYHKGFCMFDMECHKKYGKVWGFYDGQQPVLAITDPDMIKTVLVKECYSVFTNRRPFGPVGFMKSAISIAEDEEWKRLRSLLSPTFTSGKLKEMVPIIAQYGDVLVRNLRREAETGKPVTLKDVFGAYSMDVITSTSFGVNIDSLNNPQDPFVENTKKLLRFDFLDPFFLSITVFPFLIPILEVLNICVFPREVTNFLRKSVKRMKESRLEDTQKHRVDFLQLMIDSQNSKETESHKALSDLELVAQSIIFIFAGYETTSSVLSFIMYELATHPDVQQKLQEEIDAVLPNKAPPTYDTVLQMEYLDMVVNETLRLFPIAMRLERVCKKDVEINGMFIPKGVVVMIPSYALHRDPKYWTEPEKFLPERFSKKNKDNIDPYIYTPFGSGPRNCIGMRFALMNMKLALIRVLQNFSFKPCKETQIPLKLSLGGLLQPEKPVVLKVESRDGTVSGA

Cytochrome P450 2D6, sequence (P10635 whole entry): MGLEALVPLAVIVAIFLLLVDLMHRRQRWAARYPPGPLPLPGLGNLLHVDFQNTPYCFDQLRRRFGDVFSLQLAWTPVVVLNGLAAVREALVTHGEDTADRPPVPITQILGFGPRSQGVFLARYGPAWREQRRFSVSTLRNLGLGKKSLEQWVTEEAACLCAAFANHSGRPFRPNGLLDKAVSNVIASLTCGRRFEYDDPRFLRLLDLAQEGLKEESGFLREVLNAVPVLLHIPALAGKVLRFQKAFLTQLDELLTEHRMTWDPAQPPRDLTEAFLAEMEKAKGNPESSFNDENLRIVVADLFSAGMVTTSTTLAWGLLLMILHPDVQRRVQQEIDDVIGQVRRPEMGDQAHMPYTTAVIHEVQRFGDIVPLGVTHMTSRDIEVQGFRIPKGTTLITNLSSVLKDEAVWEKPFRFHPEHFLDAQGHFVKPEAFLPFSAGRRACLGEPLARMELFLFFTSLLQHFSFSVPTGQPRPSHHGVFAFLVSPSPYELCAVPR

Row | SMILES | Inhibition [1] [%] | IC50 [3] [µM] | solubility [4] [µM] | Selectivity factor (Homo sapiens) | also measured
1 | N#Cc1ccc(C2CCCc3cncn32)cc1 (stereo not drawn) [FADROZOLE] | – | – | – | – | Inhibition [2]: 5%
2 | COc1ccc2cc(-c3cccnc3)ccc2c1Cl | – | 2.52 | 7.6 (≈ 2.05 µg/mL) | 192 | –
3 | Brc1ccc2cc(-c3cccnc3)ccc2c1 | – | 2.94 | 1.3 (≈ 0.369 µg/mL) | 196 | IC50 (Aromatase): > 36 µM
4 | CNC(=O)c1ccc2cc(-c3cccnc3)ccc2c1 | 0 | – | – | – | –
5 | c1ccc2cc(-n3ccnc3)ccc2c1 | – | 1.32 | 280 (≈ 54.4 µg/mL) | – | IC50 [5]: 0.039 µM; IC50 [6]: 0.0385 µM
6 | c1ccc2cc(-c3cnc[nH]3)ccc2c1 | 41 | – | – | 0.7 | IC50 (CYP11B1): 0.207 µM; IC50 [5]: 0.296 µM
7 | Cn1cncc1-c1ccc2ccccc2c1 | 28 | – | – | – | –
8 | NC(=O)c1ccc2cc(-c3cccnc3)ccc2c1 | 0 | – | – | – | –
9 | Oc1ccc2cc(-c3cccnc3)ccc2c1 | – | – | 230 (≈ 50.9 µg/mL) | – | –
10 | c1ccc2cc(-c3cnco3)ccc2c1 | 11 | – | – | 66 | IC50 [5]: 0.012 µM
11 | COc1ccc2cc(-c3cccnc3)ccc2c1-c1cccnc1 | 9 | – | – | – | –
12 | COc1ccc2c(Cl)c(-c3cccnc3)ccc2c1Cl | – | 4.9 | 7.2 (≈ 2.19 µg/mL) | 174 | Inhibition [2]: 83%
13 | c1cncc(-c2ccc3ccccc3c2)c1 | – | – | 200 (≈ 41.1 µg/mL) | – | –
14 | c1cncc(-c2cc3ccccc3c3ccccc23)c1 | 27 | 7.55 | – | – | –
15 | c1cncc(-c2cnc3ccccc3n2)c1 | 13 | – | – | – | –
16 | c1ccc(COc2ccc3cc(-c4cccnc4)ccc3c2)cc1 | 3 | – | – | – | –
17 | COc1ccc2cc(-c3cccnc3)ccc2c1Br | – | 4.48 | 39 (≈ 12.3 µg/mL) | 136 | –
18 | N#Cc1ccc2cc(-c3cccnc3)ccc2c1 | – | – | 160 (≈ 36.8 µg/mL) | 238 | Inhibition [2]: 73%; IC50 (Aromatase): > 36 µM

Continued, in another order:

Row | Inhibition [1] [%] | IC50 [3] [µM] | solubility [4] [µM] | Selectivity factor (Homo sapiens) | SMILES | also measured
19 | 36 | – | – | – | CCCOc1ccc2cc(-c3cccnc3)ccc2c1 | –
20 | 49 | 0.849 | – | 4 | COc1ccc2cc(-n3ccnc3)ccc2c1 | IC50 [5]: 0.218 µM; IC50 [6]: 0.218 µM
21 | – | 5.42 | – | 451 | CCOc1ccc2cc(-c3cccnc3)ccc2c1 | Inhibition (Cytochrome P450 2D6): Not Active; Inhibition (Cytochrome P450 3A4): Not Active
22 | 74 | – | 71 (≈ 18.7 µg/mL) | 145 | COC(=O)c1ccc2cc(-c3cccnc3)ccc2c1 | IC50 [5]: 0.072 µM
23 | – | 2.72 | 14 (≈ 3.78 µg/mL) | 94 | COc1ccc2ccc(-c3cccnc3)c(Cl)c2c1 | Inhibition [2]: 94%; IC50 (Aromatase): > 36 µM
24 | – | – | 79 (≈ 18.6 µg/mL) | – | COc1ccc2cc(-c3cccnc3)ccc2c1 | Inhibition [2]: 72%
25 | 87 | 0.081 | – | 4 | COc1cc2ccccc2cc1-n1ccnc1 | IC50 [5]: 0.019 µM; IC50 [6]: 0.0191 µM
26 | 30 | – | – | – | COc1cc2ccccc2cc1-c1cccnc1 | IC50 [6]: > 0.5 µM
27 | 17 | 6.34 | – | 10 | c1ccc2ncc(-n3ccnc3)cc2c1 | IC50 [5]: 0.604 µM
28 | 0 | – | – | – | COc1ccc2cc(-c3ccncc3)ccc2c1 | –
